An excerpt weighted towards active compounds, which were near 0.84% of everything screened.
MT1-MMP act inh – blockers of MT1-MMP proenzyme processing, primary screen, HT1080 RFP-PRO-GFP cells, GFP/RFP fluorescence; AID 651647, 2012; GFP/RFP ratio fluorescence, overnight; percent of plate control window, DMSO zero; hit rate 0.061% among 360,000; GFP/RFP ratio change, % at 20 µM; Matrix metalloproteinase-14 (Homo sapiens), P50281;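 active = GFP/RFP ratio change of at least 30% with cell ATP level not reduced by more than half and red fluorescence within 50% of control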
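system = RFP-PRO-GFP reporter HT1080 cells | dosing = 20 µM single dose, 1% DMSO | timing = overnight cell settling, then overnight compound exposure, 37 °C, 5% CO2 | read-out basis = GFP/RFP fluorescence ratio | controls = DMSO and RFP-L50D-GFP cell wells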
SKN-1 inh – suppressors of acrylamide-induced Pgst-4::GFP reporter in worms, primary screen, SKN-1 inhibitor project, whole organism, uHTS, GFP/RFP fluorescence ratio, strain VP596; C. elegans VP596 Pgst-4::GFP/RFP ratio, 24 h; hit rate 0.49% among 360,000; AID 624304, 2012; inhibition, % at 21.8 µM;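 active = interference check ratio from 0.5 to 1.5 plus GFP to RFP signal ratio inhibition reaching or exceeding a fixed threshold, cut at about 30% in these data, passing the limit was not always enough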
Tn7 DDE FP – inhibitors of Tn7 peptide binding to fibrin DD(E), primary screen, biochemical, fluorescence polarization, human fibrin, Tn7 probe; FP displacement of FITC-Tn7 peptide from fibrin DD(E); 0% = median of compound wells per plate; inhibition, % at 8.3 µM; hit rate 0.13% among 370,000;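 active = inhibition above the mean of compounds falling within the control limits plus 3 SD of them, cut at about 14% in these data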;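 note: 0% = plate median of compound wells and 100% = 10 µM Aha-Tn7 peptide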
Target sequence (P02675 whole entry, looked up): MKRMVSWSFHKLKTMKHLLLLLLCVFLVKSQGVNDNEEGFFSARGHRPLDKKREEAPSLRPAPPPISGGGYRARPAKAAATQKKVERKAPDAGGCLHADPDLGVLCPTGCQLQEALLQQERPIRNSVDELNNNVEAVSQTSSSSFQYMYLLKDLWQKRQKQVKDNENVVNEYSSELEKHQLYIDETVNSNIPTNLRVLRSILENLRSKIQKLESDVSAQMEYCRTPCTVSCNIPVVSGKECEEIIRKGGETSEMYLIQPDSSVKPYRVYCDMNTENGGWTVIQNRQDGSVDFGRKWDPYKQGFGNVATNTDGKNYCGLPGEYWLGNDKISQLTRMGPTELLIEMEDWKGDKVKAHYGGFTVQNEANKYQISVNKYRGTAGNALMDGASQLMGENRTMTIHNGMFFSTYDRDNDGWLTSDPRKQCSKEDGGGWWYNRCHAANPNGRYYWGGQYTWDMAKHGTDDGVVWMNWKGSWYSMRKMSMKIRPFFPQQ
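assay system = human clot-derived fibrin DD(E) complex | quantity = Fibrin-DD(E) at 2 µM final | timing = 10 min preincubation, 3 h with tracer, room temperature | signal = fluorescence polarization | measure = percent inhibition | benchmarks = high control wells with 10 µM unlabelled Aha-Tn7 peptide (full inhibition) | replicates = singlicate testing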
DDE Tn6 FP inh – inhibitors of Tn6 peptide binding to fibrin DD(E), primary screen, biochemical, fluorescence polarization, human fibrin, Tn6 probe; Fibrinogen beta chain (Homo sapiens), P02675; Fibrin DD(E) TRITC-Tn6 fluorescence polarization displacement; inhibition, % at 8.3 µM; hit rate 0.21% among 370,000; AID 720509, 2013;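 active = inhibition above a per-campaign cutoff: mean of compounds within control limits plus 3 SD, cut at about 15% in these data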;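 note: 0% = median of all compound wells on the plate and 100% = blocking peptide control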
Tn7 DDE conf – inhibitors of Tn7 peptide binding to fibrin DD(E), confirmation, biochemical, fluorescence polarization, human fibrin, Tn7 probe | shares compounds with Tn7 DDE FP | inhibition, % at 8.3 µM | AID 720628, 2013 | hit rate 5% among 460 | FP displacement of TRITC-Tn7 peptide from DD(E); 0% set at plate's compound-well median;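 active = inhibition above the campaign cutoff, the mean of compounds within control limits plus 3 SD, cut at about 14% in these data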;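 note: 100% = median FP of high control wells holding Aha-Tn7 inhibitor peptide; displacers lower polarization since freed probe rises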
DDE Tn7 FP ctr – DD(E)-Tn7 binding inhibition, counter-screen; shares compounds with Tn7 DDE FP; fibrin DD(E), TRITC-Tn7 probe displacement, fluorescence polarization; inhibition, % at 8.3 µM; hit rate 3% among 460;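 active = inhibition above the cutoff, the mean of compounds lying between the control bounds plus 3 SD of those compounds, cut at about 17% in these data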;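 note: 0% = median of compound sample wells and 100% = excess unlabeled Aha-Tn7 peptide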
* marks the source's active call; other numbers are inactive results.

Screening O=c1[nH][nH]c(C(F)(F)F)c1C=Nc1ccccc1 returned MT1-MMP act inh 4, SKN-1 inh -2, Tn7 DDE FP -3 and DDE Tn6 FP inh -2.
`COc1cc2ncnc(NCc3ccc(C)cc3)c2cc1OC` gave MT1-MMP act inh 0, SKN-1 inh 11, Tn7 DDE FP 14*, DDE Tn6 FP inh 5, Tn7 DDE conf 4 and DDE Tn7 FP ctr -3.
O=S(=O)(c1ccccc1F)N1CCN(CCc2ccccc2)CC1 was read as MT1-MMP act inh 5, SKN-1 inh 5, Tn7 DDE FP -3 and DDE Tn6 FP inh 0.
For c1ccc2c3c(c(CN4CCCCC4)cc2c1)COC3 the results were MT1-MMP act inh 0, SKN-1 inh 4, Tn7 DDE FP 3 and DDE Tn6 FP inh 3.
For COc1ccc(S(=O)(=O)N2CCC(C(=O)N3CCCC3)CC2)cc1Cl the results were MT1-MMP act inh -1, SKN-1 inh -25, Tn7 DDE FP 15*, DDE Tn6 FP inh -1, Tn7 DDE conf 5 and DDE Tn7 FP ctr 3.
`C[C@H]1CN=C(N(C)C)N1CCCCc1ccccc1` gave MT1-MMP act inh 5, SKN-1 inh -1, Tn7 DDE FP 16*, DDE Tn6 FP inh 6, Tn7 DDE conf 9 and DDE Tn7 FP ctr 5.
O=c1[nH][nH]c2c([N+](=O)[O-])ccc(F)c12 was read as Tn7 DDE FP -11 and DDE Tn6 FP inh 3.
`CN(C)S(=O)(=O)N1CCC(Oc2ccc(C(=O)NCc3cnn(C)c3)cc2)CC1` gave MT1-MMP act inh 2, SKN-1 inh -10, Tn7 DDE FP 14*, DDE Tn6 FP inh -1, Tn7 DDE conf 7 and DDE Tn7 FP ctr 0.
`Cc1cc(C(=O)NNC(=O)c2ccc(Cl)cc2)c2ccccc2n1` gave MT1-MMP act inh 1, SKN-1 inh -12, Tn7 DDE FP 0 and DDE Tn6 FP inh -2.
O=C1NCC(Nc2ccc(Br)cc2)C(=O)N1 (stereo not given) was read as MT1-MMP act inh -1, SKN-1 inh 13, Tn7 DDE FP 4 and DDE Tn6 FP inh 3.
COc1ccc(C=Cc2ccc3ccccc3n2)c(OC)c1 was read as MT1-MMP act inh -2, SKN-1 inh 17, Tn7 DDE FP 27*, DDE Tn6 FP inh 8, Tn7 DDE conf 6 and DDE Tn7 FP ctr 5.
`O=C(COC(=O)CNC(=O)c1cc(Cl)cc([N+](=O)[O-])c1)NC(=O)NCc1ccco1` gave MT1-MMP act inh 1, SKN-1 inh 15, Tn7 DDE FP -4 and DDE Tn6 FP inh 1.
Screening Cc1cc(NC(=O)COC(=O)c2ccc(OC(F)(F)F)cc2)no1 returned MT1-MMP act inh 1, SKN-1 inh 3, Tn7 DDE FP 16*, DDE Tn6 FP inh 3, Tn7 DDE conf 8 and DDE Tn7 FP ctr 2.
For Cc1ccc(C(NC(=O)N2CCCCC2)=C(Cl)Cl)cc1F the results were MT1-MMP act inh -2, SKN-1 inh 2, Tn7 DDE FP 15*, DDE Tn6 FP inh 2, Tn7 DDE conf 5 and DDE Tn7 FP ctr 2.
For COc1ccc(C2Nc3ccccc3C(=O)N2NS(=O)(=O)c2ccc(C)cc2)cc1OC (stereo not given) the results were MT1-MMP act inh -2, SKN-1 inh 5, Tn7 DDE FP 2 and DDE Tn6 FP inh -16.
COc1ccc(S(=O)(=O)N(CC(=O)O)c2ccccn2)cc1 was read as MT1-MMP act inh 3, SKN-1 inh 15, Tn7 DDE FP -10 and DDE Tn6 FP inh 2.
For COc1ccc(N=Nc2nc3cc(Br)c(Br)cc3n2C)c(OC)c1 the results were MT1-MMP act inh -96, SKN-1 inh -28, Tn7 DDE FP 28*, DDE Tn6 FP inh 0, Tn7 DDE conf 11 and DDE Tn7 FP ctr -3.
